Measured values as given in ChEMBL document CHEMBL4118203, “Optimized synthesis and antiproliferative activity of desTHPdactylolides” (Bioorg Med Chem, 2018).

Columns and labels:
PC-3 [1] = assay: Antiproliferative activity against human PC3 cells after 72 hrs by methylene blue staining based assay; assay type: functional, cell-based; details: PC-3, 72 h
PC-3 [2] = assay: Antiproliferative activity against docetaxel-sensitive human PC3 cells after 3 days by WST-1 assay; assay type: functional, cell-based; details: PC-3, 72 h
Method in brief: (§1)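 Cells grown at 37 °C, 5% CO2: PC-3 and LNCaP in RPMI-1640, DU145 in EMEM, each with 10% FBS and 1% penicillin/streptomycin. Plated at 3,200 cells/well and exposed to a range of doses for 3 days, with DMSO vehicle control. WST-1 reagent was then added for 3 h at 37 °C and absorbance read at 430 nm. IC50 is the mean of at least triplicate runs.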

DU-145 = assay: Antiproliferative activity against docetaxel-sensitive human DU145 cells after 3 days by WST-1 assay; assay type: functional, cell-based; details: DU-145, 72 h; method in brief: as §1
[3] = Antiproliferative activity against human PC3/DTX cells after 3 days by WST-1 assay; assay type: functional, cell-based; details: 72 h
Method in brief: (§2)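 Docetaxel-resistant lines were derived from DU145 or PC-3 over one year by stepwise-increasing docetaxel, starting at the parental IC50. Cells were kept continuously in docetaxel, with medium changed every 2–3 days. For the assay, cells were plated at 3,200/well and treated with a dose range for 3 days against DMSO vehicle. WST-1 was added for 3 h at 37 °C and absorbance read at 430 nm. IC50 is the mean of at least triplicates.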

[4] = Resistance index, ratio of IC50 for human DU145/DTX cells to IC50 for docetaxel-sensitive human DU145 cells; assay type: functional
[5] = Antiproliferative activity against human DU145/DTX cells after 3 days by WST-1 assay; assay type: functional, cell-based; details: DU-145, 72 h; method in brief: as §2
[6] = Resistance index, ratio of IC50 for human PC3/DTX cells to IC50 for docetaxel-sensitive human PC3 cells; assay type: functional
LNCaP = assay: Antiproliferative activity against docetaxel-sensitive human LNCAP cells after 3 days by WST-1 assay; assay type: functional, cell-based; details: 72 h; method in brief: as §1

Row | Structure (SMILES) | IC50 (PC-3 [1]) | IC50 (PC-3 [2]) | IC50 (DU-145) | IC50 (LNCaP) | IC50 [3] | Ratio IC50 [4] | IC50 [5] | Ratio IC50 [6]
1 | C=C1C[C@H]2C/C=C/C(=O)C/C(C)=C\C=C\C(=O)OC(C=O)C/C(C)=C/[C@@H](C1)O2 (stereo not given in full) | 0.75 µM | – | – | – | – | – | – | –
2 | COc1ccc(COC[C@H]2C/C(C)=C/COCC/C=C/C(=O)C/C(C)=C\C=C\C(=O)O2)cc1 | – | 6.31 µM | 3.16 µM | 2.85 µM | 3.77 µM | 1 | 3.2 µM | 0.6
3 | CC(=O)O[C@@]12CO[C@@H]1C[C@H](O)[C@@]1(C)C(=O)[C@H](O)C3=C(C)[C@@H](OC(=O)[C@H](O)[C@@H](NC(=O)OC(C)(C)C)c4ccccc4)C[C@@](O)([C@@H](OC(=O)c4ccccc4)[C@H]21)C3(C)C [DOCETAXEL ANHYDROUS] | – | 0.0019 µM | 0.0012 µM | 0.0002 µM | 2.34 µM | 7150 | 8.58 µM | 1232
4 | C/C1=C/C=C/C(=O)O[C@H](C=O)C/C(C)=C/COCC/C=C/C(=O)C1 | 4.02 µM | 11.9 µM | 11.6 µM | 13.5 µM | 15.4 µM | 1.3 | 15.3 µM | 1.3

Second part, led by results:

Row | IC50 (PC-3 [1]) | IC50 (PC-3 [2]) | IC50 (DU-145) | IC50 (LNCaP) | Structure (SMILES) | IC50 [3] | Ratio IC50 [4] | IC50 [5] | Ratio IC50 [6]
5 | – | 7.66 µM | 9.21 µM | 8.27 µM | COc1ccc(COC[C@@H]2C/C(C)=C/COCC/C=C/C(=O)C/C(C)=C\C=C\C(=O)O2)cc1 | > 20 µM | >2.2 | > 20 µM | >2.6
6 | – | > 30 µM | > 30 µM | > 30 µM | C/C1=C/C=C/C(=O)O[C@@H](CO)C/C(C)=C/COCC/C=C/C(=O)C1 | > 30 µM | – | > 30 µM | –
7 | 3.05 µM | 16.1 µM | 17.8 µM | 19.3 µM | C/C1=C/C=C/C(=O)O[C@H](CO)C/C(C)=C/COCC/C=C/C(=O)C1 | 14.4 µM | 0.8 | 14.1 µM | 0.9
8 | – | 5.27 µM | 5.41 µM | 3.22 µM | C/C1=C/C=C/C(=O)O[C@@H](C=O)C/C(C)=C/COCC/C=C/C(=O)C1 | 4.41 µM | 1.5 | 8.03 µM | 0.8
